Test results reported in ChEMBL document CHEMBL1137646, “Intracellular metabolism and persistence of the anti-human immunodeficiency virus activity of 2',3'-didehydro-3'-deoxy-4'-ethynylthymidine, a novel thymidine analog” (Antimicrob Agents Chemother, 2007).
Active and inactive are the calls of the source. The rule behind the calls is not given here.

Key:
RKO [1] = experiment: Induction of thymidylate kinase expression in human RKO cells expressing Tet-On gene after 48 hrs by Western blotting; format: functional, cell-based
Procedure, shortened: (§1)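 Tet-On TMPK RKO cells were grown with doxycycline at 0, 50 or 3,000 ng/ml to induce TMPK. Expression was assessed by Western blotting with actin as the internal control.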

RKO [2] = experiment: Induction of thymidylate kinase expression in human RKO cells expressing Tet-On gene after 48 hrs by Western blotting relative to control; format: functional; procedure, shortened: as §1
RKO [3] = experiment: Induction of 3-phosphoglycerate kinase expression in human RKO cells expressing Tet-On gene at 100 ng/ml after 72 hrs by Western blotting relative to control
CCRF-CEM [4] = experiment: Drug metabolism in human CEM cells assessed as radioactive stavudine monophosphate accumulation at 2 uM after 12 hrs assessed per 10^6 cells; format: ADME, cell-based
Procedure, shortened: (§2)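 CEM cells (2 x 10^7/ml) in RPMI 1640 with 10% dialyzed FBS were incubated at 37°C with 2 µM [3H]analog (75 mCi/mmol) and harvested at 2, 4, 8, 12, 16 and 24 h. Cells were washed in ice-cold PBS with 20 µM dipyridamole and extracted with 15% TCA. Neutralized extracts were separated on a Partisil SAX column with an H2O to 300 mM potassium phosphate gradient and radiometric detection, reported as pmol/10^6 cells, mean ± SD of three experiments.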

CCRF-CEM [5] = experiment: Drug metabolism in human CEM cells assessed as radioactive stavudine diphosphate accumulation at 2 uM after 12 hrs assessed per 10^6 cells; format: ADME, cell-based; procedure, shortened: as §2
CCRF-CEM [6] = experiment: Drug metabolism in human CEM cells assessed as radioactive stavudine triphosphate accumulation at 2 uM after 12 hrs assessed per 10^6 cells; format: ADME, cell-based; procedure, shortened: as §2
CCRF-CEM [7] = experiment: Drug metabolism in human CEM cells assessed as radioactive zidovudine monophosphate accumulation at 2 uM assessed per 10^6 cells; format: ADME, cell-based; conditions: TDE = time-dependent effect; procedure, shortened: as §2
CCRF-CEM [8] = experiment: Drug metabolism in human CEM cells assessed as radioactive zidovudine diphosphate accumulation at 2 uM assessed per 10^6 cells; format: ADME, cell-based; conditions: TDE = time-dependent effect; procedure, shortened: as §2
CCRF-CEM [9] = experiment: Drug metabolism in human CEM cells assessed as radioactive zidovudine triphosphate accumulation at 2 uM assessed per 10^6 cells; format: ADME, cell-based; conditions: TDE = time-dependent effect; procedure, shortened: as §2
CCRF-CEM [10] = experiment: Drug metabolism in human CEM cells assessed as radioactive 2', 3'-didehydro-3'-deoxy-4'-ethynylthymidine monophosphate accumulation at 2 uM assessed per 10^6 cells; format: ADME, cell-based; conditions: TDE = time-dependent effect; procedure, shortened: as §2
CCRF-CEM [11] = experiment: Drug metabolism in human CEM cells assessed as radioactive 2', 3'-didehydro-3'-deoxy-4'-ethynylthymidine diphosphate accumulation at 2 uM assessed per 10^6 cells; format: ADME, cell-based; conditions: TDE = time-dependent effect; procedure, shortened: as §2
CCRF-CEM [12] = experiment: Drug metabolism in human CEM cells assessed as radioactive 2', 3'-didehydro-3'-deoxy-4'-ethynylthymidine triphosphate accumulation at 2 uM assessed per 10^6 cells; format: ADME, cell-based; conditions: TDE = time-dependent effect; procedure, shortened: as §2
CCRF-CEM [13] = experiment: Drug metabolism in human CEM cells assessed as radioactive stavudine monophosphate accumulation at 2 uM assessed per 10^6 cells; format: ADME, cell-based; conditions: TDE = time-dependent effect; procedure, shortened: as §2
CCRF-CEM [14] = experiment: Drug metabolism in human CEM cells assessed as radioactive stavudine diphosphate accumulation at 2 uM assessed per 10^6 cells; format: ADME, cell-based; conditions: TDE = time-dependent effect; procedure, shortened: as §2
CCRF-CEM [15] = experiment: Drug metabolism in human CEM cells assessed as radioactive stavudine triphosphate accumulation at 2 uM assessed per 10^6 cells; format: ADME, cell-based; conditions: TDE = time-dependent effect; procedure, shortened: as §2
CCRF-CEM [16] = experiment: Stability in human CEM cells assessed as intracellular radioactive phosphorylated metabolite accumulation at 2 uM incubated for 24 hrs measured after 8 hrs of compound removal assessed per 10^6 cells; format: ADME, cell-based
Procedure, shortened: (§3)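 CEM cells were loaded with 2 µM [3H]analog (75 mCi/mmol) for 24 h, washed, and resuspended in drug-free medium. Intracellular metabolites were then measured by SAX-HPLC with radiometric detection at 0, 2, 4, 8, 12 and 24 h after removal. Values are pmol/10^6 cells, mean ± SD of three experiments.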

CCRF-CEM [17] = experiment: Stability in human CEM cells assessed as intracellular radioactive triphosphate metabolite accumulation at 2 uM incubated for 24 hrs measured after 24 hrs of compound removal assessed per 10^6 cells; format: ADME, cell-based; procedure, shortened: as §3
[18] = tested on: Human immunodeficiency virus 1; experiment: Antiviral activity against 0.1 MOI HIV1 3B infected in human TZM-b1 cells assessed as inhibition of viral replication after 24 hrs by luciferase assay; format: functional, organism-based
Procedure, shortened: (§4)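 TZM-bl cells in phenol red-free RPMI 1640 were infected with HIV-1 IIIB (MOI 0.1) at the time of adding drug at various concentrations, and drug and virus stayed together for 24 h. Lysate luciferase was measured with uninfected background subtracted, in quintuple wells. Inhibition was the mean signal relative to drug-free infected cells.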

[19] = tested on: Human immunodeficiency virus 1; experiment: Antiviral activity against 0.1 MOI HIV1 3B in 24 hrs pretreated human TZM-b1 cells infected 24 hrs post drug removal assessed as inhibition of viral replication at 1 to 6 uM measured 24 hrs postinfection by luciferase assay; format: functional, organism-based
Procedure, shortened: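 TZM-bl cells were plated in phenol red-free RPMI 1640, allowed to adhere 15–18 h at 37°C, then exposed to a range of drug concentrations for 24 h. Medium was changed to remove extracellular drug, and cells were infected with HIV-1 IIIB (MOI 0.1) at 0, 24 or 48 h after removal. Luciferase was read 24 h post-infection with uninfected-cell background subtracted, in quintuple wells, and expressed relative to no-drug wells.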

[20] = tested on: Human immunodeficiency virus 1; experiment: Antiviral activity against 0.1 MOI HIV1 3B infected in human TZM-b1 cells assessed as inhibition of viral replication at 6 uM after 24 hrs by luciferase assay; format: functional; conditions: Human immunodeficiency virus 1, 3B, TZM-b1, 24 h; procedure, shortened: as §4
[21] = tested on: Human immunodeficiency virus 1; experiment: Antiviral activity against 0.1 MOI HIV1 3B infected in human TZM-b1 cells assessed as inhibition of viral replication at 2 uM after 24 hrs by luciferase assay; format: functional; conditions: Human immunodeficiency virus 1, 3B, TZM-b1, 24 h; procedure, shortened: as §4
[22] = tested on: Human immunodeficiency virus 1; experiment: Antiviral activity against 0.1 MOI HIV1 3B in 24 hrs pretreated human TZM-b1 cells infected 24 hrs post drug removal assessed as inhibition of viral replication at 1 to 6 uM measured 24 hrs postinfection by luciferase assay
[23] = Half life in plasma of HIV1-infected patient; format: ADME, cell-free; conditions: human
[24] = tested on: Human immunodeficiency virus 1; experiment: Antiviral activity against 0.1 MOI HIV1 3B in 24 hrs pretreated human TZM-b1 cells infected 0 hr post drug removal assessed as inhibition of viral replication at 0.18 uM measured 24 hrs postinfection by luciferase assay; format: functional; conditions: Human immunodeficiency virus 1, 3B
Procedure, shortened: (§5)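 TZM-bl cells (kept in DMEM) were plated at 0.5 x 10^4 per well in phenol red-free RPMI 1640 and left to adhere 15-18 h at 37°C. They were then exposed to drug for 24 h with quintuple wells per concentration. Medium was changed to remove drug, and cells were infected with HIV-1 IIIB at MOI 0.1 at 0, 24 or 48 h after removal. Luciferase was read 24 h post-infection after subtracting the uninfected background. Inhibition is expressed relative to drug-free control wells.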

[25] = tested on: Human immunodeficiency virus 1; experiment: Antiviral activity against 0.1 MOI HIV1 3B in 24 hrs pretreated human TZM-b1 cells infected 24 hrs post drug removal assessed as inhibition of viral replication at 0.04 to 0.18 uM measured 24 hrs postinfection by luciferase assay; format: functional, organism-based; procedure, shortened: as §5
[26] = tested on: Human immunodeficiency virus 1; experiment: Antiviral activity against 0.1 MOI HIV1 3B in 24 hrs pretreated human TZM-b1 cells infected 48 hrs post drug removal assessed as inhibition of viral replication at 0.04 to 0.18 uM measured 24 hrs postinfection by luciferase assay; format: functional, organism-based; procedure, shortened: as §5
[27] = Half life in plasma of HIV1-infected patient administered as single dose; format: ADME, cell-free; conditions: human
[28] = tested on: Human immunodeficiency virus 1; experiment: Antiviral activity against 0.1 MOI HIV1 3B infected in human TZM-b1 cells assessed as inhibition of viral replication at 0.18 uM after 24 hrs by luciferase assay; format: functional; conditions: Human immunodeficiency virus 1, 3B, TZM-b1, 24 h
Procedure, shortened: (§6)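 TZM-bl cells were plated at 0.5 x 10^4 per well in phenol red-free RPMI 1640 and allowed to adhere 15-18 h at 37°C. After a medium change, drug was added with quintuple wells per concentration, and cells were infected at the same time with HIV-1 IIIB at MOI 0.1. After 24 h, cells were lysed and luciferase was read minus the uninfected background. Values are percentage of mean luminescence in drug-free wells.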

[29] = tested on: Human immunodeficiency virus 1; experiment: Antiviral activity against 0.1 MOI HIV1 3B infected in human TZM-b1 cells assessed as inhibition of viral replication at 0.11 uM after 24 hrs by luciferase assay; format: functional; conditions: Human immunodeficiency virus 1, 3B, TZM-b1, 24 h; procedure, shortened: as §6
[30] = tested on: Human immunodeficiency virus 1; experiment: Antiviral activity against 0.1 MOI HIV1 3B infected in human TZM-b1 cells assessed as inhibition of viral replication at 0.14 uM after 24 hrs by luciferase assay; format: functional; conditions: Human immunodeficiency virus 1, 3B, TZM-b1, 24 h; procedure, shortened: as §6
[31] = substrate: Cc1cn([C@H]2C[C@H](N=[N+]=[N-])[C@@H](CO)O2)c(=O)[nH]c1=O; conditions: Homo sapiens; H9
[32] = substrate: Cc1cn([C@H]2C[C@H](N=[N+]=[N-])[C@@H](CO)O2)c(=O)[nH]c1=O; conditions: Homo sapiens; H9; remark: listed apart in the source

**Q.** With C[C@H]1c2cccc(O)c2C(=O)C2=C(O)[C@]3(O)C(=O)C(C(N)=O)=C(O)[C@@H](N(C)C)[C@@H]3[C@@H](O)[C@@H]21.O [DOXYCYCLINE] as the molecule, how does the Activity (RKO [1]) read?
**A.** Dose-dependent effect

**Q.** And the “fold change (FC)” value (RKO [2])?
**A.** 5

**Q.** And the “fold change (FC)” value (RKO [3])?
**A.** 3

**Q.** For Cc1cn([C@H]2C=C[C@@H](CO)O2)c(=O)[nH]c1=O [STAVUDINE], which Activity (CCRF-CEM [4]) is on record?
**A.** 1.2 pmol

**Q.** What about the Activity (CCRF-CEM [5]) of the same molecule?
**A.** 1.2 pmol

**Q.** What about the Activity (CCRF-CEM [6]) of the same molecule?
**A.** 1.2 pmol

**Q.** And the Activity (CCRF-CEM [7])?
**A.** tde

**Q.** And the Activity (CCRF-CEM [8])?
**A.** tde

**Q.** And the Activity (CCRF-CEM [9])?
**A.** tde

**Q.** And the Activity (CCRF-CEM [10])?
**A.** tde

**Q.** And the Activity (CCRF-CEM [11])?
**A.** tde

**Q.** What about the Activity (CCRF-CEM [12]) of the same molecule?
**A.** tde

**Q.** What about the Activity (CCRF-CEM [13]) of the same molecule?
**A.** tde

**Q.** And the Activity (CCRF-CEM [14])?
**A.** tde

**Q.** And the Activity (CCRF-CEM [15])?
**A.** tde

**Q.** And the Stability (CCRF-CEM [16])?
**A.** 0.2 pmol

**Q.** What about the Stability (CCRF-CEM [17]) of the same molecule?
**A.** Unstable

**Q.** What about the inhibition [18] of the same molecule?
**A.** Dose-dependent effect

**Q.** What about the inhibition [19] of the same molecule?
**A.** inactive

**Q.** What about the inhibition at 6 µM [20] of the same molecule?
**A.** 50%

**Q.** And the inhibition at 2 µM [21]?
**A.** 50%

**Q.** What about the inhibition [22] of the same molecule?
**A.** inactive

**Q.** Which inhibition [18] does the source give for Cc1ccnc2c1NC(=O)c1cccnc1N2C1CC1 [NEVIRAPINE] here?
**A.** Dose-dependent effect

**Q.** And the half-life [23]?
**A.** 30 h

**Q.** And the inhibition at 0.18 µM [24]?
**A.** < 50%

**Q.** And the inhibition [25]?
**A.** inactive

**Q.** What about the inhibition [26] of the same molecule?
**A.** inactive

**Q.** And the half-life [27]?
**A.** 30 h

**Q.** What about the inhibition at 0.18 µM [28] of the same molecule?
**A.** 50%

**Q.** What about the inhibition at 0.11 µM [29] of the same molecule?
**A.** 50%

**Q.** And the inhibition at 0.14 µM [30]?
**A.** 50%

B1: Thymidine kinase, cytosolic (Homo sapiens), P04183 (protein)
chain: MSCINLPTVLPGSPSKTRGQIQVILGPMFSGKSTELMRRVRRFQIAQYKCLVIKYAKDTRYSSSFCTHDRNTMEALPACLLRDVAQEALGVAVIGIDEGQFFPDIVEFCEAMANAGKTVIVAALDGTFQRKPFGAILNLVPLAESVVKLTAVCMECFREAAYTKRLGTEKEVEVIGGADKYHSVCRLCYFKKASGQPAGPDNKENCPVPGKPGEAVAARKLFAPQQILQCSPAN
**Q.** With B1 as the molecule, how does the Km [31] read?
**A.** 2.9 µM

**Q.** And the Km [32]?
**A.** 3 µM
